Laboratory results as given in ChEMBL document CHEMBL1124743, “Development of a novel series of (2-quinolinylmethoxy)phenyl-containing compounds as high-affinity leukotriene receptor antagonists. 1. Initial structure-activity relationships” (J Med Chem, 1990).
Calls of active or inactive are those of the source. The calls are words filed in the database; no cut-off is given here.

Key:
[1] = biological target: T1, Cysteinyl leukotriene receptor 1 (Cavia porcellus, UniProt Q2NNR5); assay: Binding affinity against Cysteinyl leukotriene D4 receptor from guinea pig lung was determined using [3H]LTD4 (0.2 nM)
T1 sequence (Q2NNR5 whole entry): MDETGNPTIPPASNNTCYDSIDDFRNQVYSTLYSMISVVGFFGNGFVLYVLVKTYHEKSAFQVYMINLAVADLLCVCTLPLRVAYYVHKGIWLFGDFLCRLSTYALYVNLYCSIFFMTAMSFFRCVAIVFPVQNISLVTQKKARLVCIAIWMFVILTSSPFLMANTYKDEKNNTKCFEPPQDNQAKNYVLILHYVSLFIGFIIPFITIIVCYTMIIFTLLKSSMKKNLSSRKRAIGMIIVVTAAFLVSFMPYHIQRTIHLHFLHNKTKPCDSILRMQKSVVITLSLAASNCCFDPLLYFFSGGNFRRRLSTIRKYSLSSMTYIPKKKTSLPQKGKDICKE
In short: (§1)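 Membranes from guinea pig lung were incubated with 0.2 nM [3H]LTD4. Ki was derived from an IC50 read graphically, using at least four compound concentrations run in duplicate. Single-concentration values are % inhibition of specific binding at the stated concentration. Results are mean ± SEM with N separate experiments.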

[2] = biological target: Cysteinyl leukotriene receptor (Cavia porcellus); assay: Inhibition of the spasmogenic activity of LTD4 in guinea pig parenchymal strips.
Cavia porcellus [3] = species on record: Cavia porcellus; assay: Oral activity expressed as percent inhibition in leukotriene mediated anaphylaxis assay in guinea pig at 60 uM; type: functional; details: in the assay text read “60 mg/kg” for “60 uM”
In short: (§2)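 Immunized guinea pigs were pretreated with pyrilamine, propranolol and indomethacin, given compound orally, then challenged with aerosolized ovalbumin. Mortality was the end point. ED50 was determined graphically from at least three doses with at least six animals per dose. Other values are % inhibition at the indicated mg/kg dose.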

Cavia porcellus [4] = assay: Oral activity expressed as percent inhibition in LTD4-induced wheal assay in guinea pig at 18 mg/kg
[5] = biological target: T2, Cysteinyl leukotriene receptor 1 (Cavia porcellus) (UniProt Q2NNR5); assay: Binding affinity at 10 uM against Cysteinyl leukotriene D4 receptor from guinea pig lung by [3H]LTD4 (0.2 nM) displacement.; in short: as §1
T2 sequence (whole entry): T1 sequence (Q2NNR5 whole entry)

[6] = system: Cysteinyl leukotriene receptor (Cavia porcellus); assay: inhibition of the spasmogenic activity of LTD4 in guinea pig parenchymal strips at 10 uM.
Cavia porcellus [7] = species on record: Cavia porcellus; assay: Oral activity expressed as percent inhibition in LTD4-induced wheal assay in guinea pig at 10 uM; type: functional; details: in the assay text read “at 10 mg/kg” for “at 10 uM”
In short: (§3)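 Guinea pigs received compound orally 60 min before intradermal LTD4 challenge, and wheal formation was scored. ED50 came from linear regression over at least three doses, with at least five animals per point. Other values are % inhibition at the indicated mg/kg dose.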

Cavia porcellus [8] = species on record: Cavia porcellus; assay: Oral activity expressed as percent inhibition in LTD4-induced wheal assay in guinea pig at 9 uM; type: functional; details: in the assay text read “at 9 mg/kg” for “at 9 uM”; in short: as §3
Cavia porcellus [9] = species on record: Cavia porcellus; assay: Oral activity expressed as effective dose in leukotriene mediated anaphylaxis assay in guinea pig; type: functional; in short: as §2
Cavia porcellus [10] = species on record: Cavia porcellus; assay: Oral activity expressed as effective dose in LTD4-induced wheal assay in guinea pig; type: functional; in short: as §3
Cavia porcellus [11] = species on record: Cavia porcellus; assay: Half life was determined; details: guinea pig
[12] = biological target: T1, Cysteinyl leukotriene receptor 1; assay: Compound was evaluated for inhibition against binding of [3H]LTD4 to Cysteinyl leukotriene D4 receptor; in short: as §1
Cavia porcellus [13] = species on record: Cavia porcellus; assay: Compound was evaluated for its effect on PGF2-alpha induced contractions of guinea pig peripheral lung strips; No significant effect up to 50 uM; type: functional
Cavia porcellus [14] = species on record: Cavia porcellus; assay: Compound was evaluated for its effect on histamine induced contractions of guinea pig peripheral lung strips; No significant effect up to 50 uM; type: functional
Cavia porcellus [15] = species on record: Cavia porcellus; assay: Compound was evaluated for its effect on methacholine induced contractions of guinea pig peripheral lung strips; No significant effect up to 50 uM; type: functional
Cavia porcellus [16] = assay: Effective dose to antagonize antigen induced bronchoconstrictive response (intraduodenal administration); type: functional
In short: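 Actively sensitized guinea pigs were pretreated with indomethacin, pyrilamine and propranolol, then given compound intraduodenally and challenged with iv ovalbumin. Inhibition of bronchoconstriction was measured. ED50 is reported with 95% CI.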

Cavia porcellus [17] = assay: Effective dose to antagonize bronchoconstrictive response of LTD4 at 0.8 ug/kg (i.v.); type: functional; details: Lung, iv
Cavia porcellus [18] = species on record: Cavia porcellus; assay: Compound was evaluated for its effect on LTC4 induced contractions of guinea pig peripheral lung strips; type: functional
In short: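 Guinea pig lung parenchymal strips were suspended in a tissue bath and contracted with 0.2 nM LTC4. IC50 was determined graphically from at least four concentrations. Results are mean ± SEM with N separate experiments, or % inhibition at the stated concentration.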

Cavia porcellus [19] = species on record: Cavia porcellus; assay: Compound was evaluated for its effect on LTD4 induced contractions of guinea pig peripheral lung strips; type: functional
Cavia porcellus [20] = species on record: Cavia porcellus; assay: Compound was evaluated for its effect on LTE4 induced contractions of guinea pig peripheral lung strips; type: functional
[21] = system: Arachidonate 5-lipoxygenase (Cavia porcellus); assay: Percent inhibition against 5-lipoxygenase from guinea pig polymorphonuclear […]; details: concentration not given here
Cavia porcellus [22] = species on record: Cavia porcellus; assay: Oral activity expressed as percent inhibition in leukotriene mediated anaphylaxis assay in guinea pig at 30 uM; type: functional; details: in the assay text read “30 mg/kg” for “30 uM”; in short: as §2
[23] = biological target: T2, Cysteinyl leukotriene receptor 1 (Cavia porcellus); assay: Binding affinity against Cysteinyl leukotriene D4 receptor from guinea pig lung was determined using [3H]LTD4 (0.2 nM) at compound concentration of 1 uM; in short: as §1
Cavia porcellus [24] = species on record: Cavia porcellus; assay: Ability to inhibit the spasmogenic activity of LTD4 in guinea pig parenchymal strips at 10 uM; type: functional
Cavia porcellus [25] = species on record: Cavia porcellus; assay: Ability to inhibit the spasmogenic activity of LTC4 in guinea pig parenchymal strips at 1 uM

Ki [1] | IC50 [2] | inhibition [5] | inhibition [6] | Compound | further results
85 nM | 140 nM |  |  | c1cc(OCc2ccc3ccccc3n2)cc(OCc2nn[nH]n2)c1 | Inhibition (Cavia porcellus [3]): 67%; Inhibition (Cavia porcellus [4]): 18%
3300 nM |  |  |  | c1ccc(OCc2ccc3ccccc3n2)c(OCCCc2nnn[nH]2)c1 | 
 |  | 15% | -10% | c1cc(OCCCc2nnn[nH]2)cc(OCc2cnc3ccccc3c2)c1 | 
 |  | 28% | 42% | c1ccc2[nH]c(COc3ccc(OCCCc4nnn[nH]4)cc3)nc2c1 | 
 |  | 10% | 18% | c1ccc(COc2cccc(OCCCc3nnn[nH]3)c2)nc1 | 
 |  | 48% | 9% | c1ccc(Oc2cccc(COc3cccc(OCCCc4nnn[nH]4)c3)n2)cc1 | 
69 nM | 250 nM |  |  | c1ccc2nc(COc3ccc(OCCCc4nnn[nH]4)cc3)ccc2c1 | ED50 (Cavia porcellus [10]): 7 mg/kg; ED50 (Cavia porcellus [9]): 50 mg/kg; half-life (Cavia porcellus [11]): ~4 h
42 nM | 79 nM |  |  | c1cc(OCCCc2nnn[nH]2)cc(OCc2ccc3ccccc3n2)c1 | Ki [12]: 42 nM; Activity (Cavia porcellus [13]): inactive; Activity (Cavia porcellus [14]): inactive; Activity (Cavia porcellus [15]): inactive; ED50 (Cavia porcellus [10]): 6.9 mg/kg; ED50 (Cavia porcellus [9]): 16 mg/kg; ED50 (Cavia porcellus [16]): 2.5 mg/kg; ED50 (Cavia porcellus [17]): 1.1 mg/kg; Kb (Cavia porcellus [18]): ~90 nM; Kb (Cavia porcellus [19]): ~90 nM; Kb (Cavia porcellus [20]): ~90 nM; half-life (Cavia porcellus [11]): ~4 h; inhibition [21]: 9%
 |  | 12% | 9% | c1ccc(COc2cccc(OCCCc3nnn[nH]3)c2)cc1 | 
1200 nM |  |  |  | c1ccc2nc(COCc3ccc(OCCCc4nnn[nH]4)cc3)ccc2c1 | 
240 nM |  |  | 59% | c1ccc2sc(COc3ccc(OCCCc4nnn[nH]4)cc3)nc2c1 | 
170 nM |  |  |  | Cc1cc(OCc2ccc3ccccc3n2)ccc1OCCCc1nnn[nH]1 | 
540 nM |  |  |  | c1ccc2nc(CSc3ccc(OCCCc4nnn[nH]4)cc3)ccc2c1 | 
 |  | 0% | 12% | c1cc(OCCCc2nnn[nH]2)cc(OCc2ccc3ccccc3c2)c1 | 
 |  | 45% |  | c1cc(OCCCc2nnn[nH]2)cc(OCc2cc3ccccc3cn2)c1 | inhibition at 10 µM (Cavia porcellus [24]): 68%
 |  | 58% | 22% | c1ccc(-c2ccc(COc3cccc(OCCCc4nnn[nH]4)c3)nc2)cc1 | 
 |  | 9% | 36% | c1ccc2sc(COc3ccc(OCCCc4nnn[nH]4)cc3)cc2c1 | 
240 nM | 250 nM |  |  | CCc1ccc(OCc2ccc3ccccc3n2)cc1OCCCc1nnn[nH]1 | 
75 nM | 120 nM |  |  | c1cc(OCCCCc2nnn[nH]2)cc(OCc2ccc3ccccc3n2)c1 | Inhibition (Cavia porcellus [9]): 64%
 |  | 48% | 50% | c1ccc(-c2cccc(COc3ccc(OCCCc4nnn[nH]4)cc3)n2)cc1 | 
500 nM |  |  | 75% | c1ccc2nc(COc3ccc(OCCCc4nnn[nH]4)cc3)ncc2c1 | 
640 nM |  |  |  | Cc1cc(OCCCc2nnn[nH]2)cc(OCc2ccc3ccccc3n2)c1 | inhibition at 1 µM (Cavia porcellus [25]): 20%

Further lines, the molecule ahead of its results:

Compound | Ki [1] | IC50 [2] | inhibition [5] | inhibition [6] | further results
CCOC(=O)CCCOc1ccc(OCc2ccc3ccccc3n2)cc1 | 500 nM | 2000 nM |  |  | 
CCCCCC(O)c1cccc(OCc2ccc3ccccc3n2)c1 (stereo not given) [REV-5901] | 1500 nM |  |  |  | 
c1ccc2nc(COc3ccc(CCc4nnn[nH]4)cc3)ccc2c1 | 160 nM | 280 nM |  |  | 
c1ccc2nc(COc3ccc(SCCCc4nnn[nH]4)cc3)ccc2c1 | 31 nM | 25 nM |  |  | Inhibition (Cavia porcellus [7]): 23%
O=C(CCCOc1ccc(OCc2ccc3ccccc3n2)cc1)NS(=O)(=O)c1ccccc1 | 31 nM | 19 nM |  |  | Inhibition (Cavia porcellus [8]): 24%; Inhibition (Cavia porcellus [3]): 64%
O=C(Nc1ccc(OCCCc2nnn[nH]2)cc1)c1ccc2ccccc2n1 |  |  | 25% | 4% | 
c1ccc(OCc2ccc3ccccc3n2)cc1 | 1000 nM |  |  |  | 
c1cc(OCc2ccc3ccccc3n2)cc(-c2nn[nH]n2)c1 | 115 nM | 200 nM |  |  | ED50 (Cavia porcellus [9]): 145 mg/kg
c1ccc2c(c1)CCC(COc1ccc(OCCCc3nnn[nH]3)cc1)N2 (stereo not given) |  |  |  | 22% | 
CCOC(=O)CCCOc1cccc(OCc2ccc3ccccc3n2)c1 | 160 nM | 600 nM |  |  | ED50 (Cavia porcellus [10]): 15 mg/kg; Inhibition (Cavia porcellus [22]): 83%
CCOC(=O)c1ccc(COc2ccc(OCCCc3nnn[nH]3)cc2)nc1 |  |  | 35% | 41% | 
O=C(Nc1ccc2ccccc2n1)c1ccc(OCCCc2nnn[nH]2)cc1 |  |  | 33% | 43% | 
O=C(O)c1ccc(COc2ccc(OCCCc3nnn[nH]3)cc2)nc1 |  |  | 30% | 22% | 
c1ccc2nc(COc3ccc(CCCCc4nnn[nH]4)cc3)ccc2c1 |  |  |  |  | Inhibition (Cavia porcellus [7]): 35%
c1ccc2c(COc3ccc(OCCCc4nnn[nH]4)cc3)nccc2c1 |  |  |  |  | inhibition [23]: 7%
c1ccc2nc(COc3ccc(Cc4nnn[nH]4)cc3)ccc2c1 | 275 nM | 1000 nM |  |  | 
O=C(O)CCCOc1ccc(OCc2ccc3ccccc3n2)cc1 | 1200 nM | 800 nM |  |  | 
c1ccc(COc2ccc(OCCCc3nnn[nH]3)cc2OCc2ccc3ccccc3n2)cc1 |  |  | 57% | 44% | 
O=C(O)CCCOc1cccc(OCc2ccc3ccccc3n2)c1 |  |  |  |  | ED50 (Cavia porcellus [10]): 7.2 mg/kg; ED50 (Cavia porcellus [9]): 20 mg/kg
O=C(NCc1ccc2ccccc2n1)c1ccc(OCCCc2nnn[nH]2)cc1 |  |  | 18% | -3% | 
